A value given as a limit tells only on which side of the number the result lay.

Results on 9 compounds are retold here after article PMC5092235 (Journal of medicinal chemistry, 2016).

The nature of data set [1]: Caco-2 membrane permeability studies. The class given is in vitro ADME. The following applies: for cellular permeability: Caco-2 cells; for efflux ratio: human, Caco-2. On the technique in general: Passage across Caco-2 layers is used to estimate intestinal permeability.
Data set [2] concerns panel of GPCRs. Put plainly: GPCR profiling.
The nature of data set [3]: Pharmacokinetic studies in mice. Format: in vivo, mouse. The following applies: 24 h experiments (31: 8 h experiment); for Clobs: mice; for half-life: female, C57BL/6, mouse, plasma, T1/2, mice.
Data set [4] deals with MLL-AF9 transformed murine bone marrow cells. Put plainly: MTT cell viability assay in MLL-AF9 transformed murine bone marrow cells. The class given is cell-based. To be noted: for SI, selectivity index: ratio of GI50 values measured in HM-2 cells (control cell line) and MLL-AF9 transformed cells; for GI50: read-out: GI50 MLL-AF9, MTT cell viability assay, 7 days of treatment. Background: Formazan colour is commonly taken as a measure of viable cells.

Data set [5] concerns panel of kinases. Put plainly: Kinase profiling. The class given is biochemical.
The subject of data set [6] is Hoxa9/Meis1 (HM-2) transformed murine bone marrow cells. Put plainly: MTT cell viability assay in Hoxa9/Meis1. Format: cell-based. To be noted: up to 6 μM, 7 days.
In data set [7] the test system is HL-60 cells. The data set is described as follows: MTT cell viability assay in HL-60 control cell line. The class given is cell-based, human. To be noted: up to 6 μM, 7 days. Put shortly: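 MTT viability over 7 days at 37 °C. Cells were grown in RPMI-1640 with 10% FBS, penicillin/streptomycin and NEAA, then seeded at 2 × 10^5/mL (HL-60) or 1 × 10^5/mL (MV4;11, MOLM-13). They were treated with test compound or 0.25% DMSO. On day 4 the medium was changed, viable cells were reset to the starting density, and compound was resupplied. Absorbance was read at 570 nm in quadruplicate, with runs repeated 2–3 times; mean and SD are reported.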

Data set [8] in a line: Phase II metabolism, detection of glucuronidation in blood plasma. The class given is in vivo, mouse. To be noted: blood plasma after iv administration, 15 mg/kg. The procedure, abridged: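 Test compound was given iv at 15 mg/kg to mice. Glucuronide was detected in blood plasma by LC–MS/MS in positive-ion MRM mode, following the same handling used for the pharmacokinetic study.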

Data set [9] has as its system MV4;11 tumors. The data set is described as follows: MV4. Format: in vivo, mouse. To be noted: 45 mg/kg, once daily via ip, 2 weeks.
In data set [10] the target is T1, menin (Homo sapiens, UniProt O00255).
T1 sequence (O00255 1-610): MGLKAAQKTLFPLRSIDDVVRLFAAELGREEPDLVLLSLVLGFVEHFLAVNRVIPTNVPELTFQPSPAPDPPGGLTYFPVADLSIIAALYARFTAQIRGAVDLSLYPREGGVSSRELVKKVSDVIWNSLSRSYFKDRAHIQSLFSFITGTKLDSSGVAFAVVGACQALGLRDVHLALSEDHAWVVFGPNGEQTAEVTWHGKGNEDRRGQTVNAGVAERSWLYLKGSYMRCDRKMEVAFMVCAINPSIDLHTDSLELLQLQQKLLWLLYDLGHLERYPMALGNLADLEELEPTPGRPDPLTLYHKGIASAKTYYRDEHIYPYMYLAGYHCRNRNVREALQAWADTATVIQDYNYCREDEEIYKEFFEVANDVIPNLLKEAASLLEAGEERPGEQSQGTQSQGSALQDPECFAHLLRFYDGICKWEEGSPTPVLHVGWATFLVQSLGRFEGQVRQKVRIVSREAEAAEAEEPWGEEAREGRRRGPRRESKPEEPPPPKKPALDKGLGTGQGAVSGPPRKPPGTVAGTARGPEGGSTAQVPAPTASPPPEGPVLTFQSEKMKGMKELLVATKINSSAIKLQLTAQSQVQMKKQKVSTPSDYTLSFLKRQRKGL
The data set is described as follows: Isothermal titration calorimetry, binding to menin. (In general: ITC needs no label: the signal is the heat of the interaction.)

Data set [11] relates to Hoxa9, Meis1 and Itgam expression in MLL-AF9 transformed BMCs. The data set is described as follows: qRT-PCR gene expression in MLL-AF9 transformed murine bone marrow cells. To be noted: 6 days of treatment. Format: cell-based. Put shortly:
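MLL-AF9-transformed murine bone marrow cells were treated for 6 days, and expression was then quantified by qRT-PCR. Itgam was normalised to 18S rRNA, and Hoxa9 and Meis1 to β-actin, each relative to DMSO-treated cells. Values are mean ± SD, n = 2.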

Consider `N#Cc1cc2cc(CN3CCC(Nc4ncnc5sc(CC(F)(F)F)cc45)CC3)ccc2n1CC(O)CO` (racemic) [3-(RS)], for which, in data set [1], the cellular permeability entry is “poor cellular permeability”.

What is called efflux ratio is the permeability from basolateral to apical divided by that in the opposite direction, in the common usage. In the case of `CO[C@@H](CO)Cn1c(C#N)cc2cc(CN3CCC(Nc4ncnc5sc(CC(F)(F)F)cc45)CC3)ccc21` [4-(R)], the efflux ratio in [1] was above 20.

Turning to `N#Cc1cc2cc(CN3CCC(Nc4ncnc5sc(CC(F)(F)F)cc45)CC3)ccc2[nH]1` [Compound 1, 5-((4-((6-(2,2,2-Trifluoroethyl)thieno[2,3-d]pyrimidin-4-yl)-amino)piperidin-1-yl)methyl)-1H-indole-2-carbonitrile], the “off-target activity on a panel of GPCRs” value in [2] is recorded as “did not show substantial off-target activity”. The Clobs in data set [3] (iv, 15 mg/kg) was found to be 38.1 mL/min/kg. For the same compound, in [4], the “SI, selectivity index” value is reported as below 6. Further, the “off-target activity on a panel of kinases” value in data set [5] was “did not show substantial off-target activity”.

Regarding `N#Cc1cc2cc(CN3CCC(Nc4ncnc5sc(CC(F)(F)F)cc45)CC3)ccc2n1CC(N)=O` [Compound 7, 2-(2-Cyano-5-((4-((6-(2,2,2-trifluoroethyl)thieno[2,3-d]-pyrimidin-4-yl)amino)piperidin-1-yl)methyl)-1H-indol-1-yl)-acetamide], in data set [1], the cellular permeability result was “poor cellular permeability” and the efflux ratio is above 90.

As usually defined, the GI50 is the concentration that inhibits growth by half. Turning to `Cc1c(CN2CCC(Nc3ncnc4sc(CC(F)(F)F)cc34)CC2)c(O)cc2[nH]c(C#N)cc12` [Compound 20, 6-Hydroxy-4-methyl-5-((4-((6-(2,2,2-trifluoroethyl)thieno-[2,3-d]pyrimidin-4-yl)amino)piperidin-1-yl)methyl)-1H-indole-2-carbonitrile], the cellular permeability entry in data set [1] is on record as “relatively high to moderate cellular permeability”. The Clobs in data set [3] (iv, 15 mg/kg) was 44.1 mL/min/kg. The GI50 in data set [4] is below 200 nM.

With `COc1cc2[nH]c(C#N)cc2c(C)c1CN1CCC(Nc2ncnc3sc(CC(F)(F)F)cc23)CC1` [Compound 21, 6-Methoxy-4-methyl-5-((4-((6-(2,2,2-trifluoroethyl)thieno-[2,3-d]pyrimidin-4-yl)amino)piperidin-1-yl)methyl)-1H-indole-2-carbonitrile], the cellular permeability result in data set [1] was “relatively high to moderate cellular permeability”. In data set [3] (iv, 15 mg/kg), this compound displayed a Clobs of 26.6 mL/min/kg. Further, the GI50 in data set [4] was 100 nM.

For `Cc1c(CN2CCC(Nc3ncnc4sc(CC(F)(F)F)cc34)CC2)ccc2c1cc(C#N)n2CC(N)=O` [Compound 25, 2-(2-Cyano-4-methyl-5-((4-((6-(2,2,2-trifluoroethyl)thieno-[2,3-d]pyrimidin-4-yl)amino)piperidin-1-yl)methyl)-1H-indol-1-yl)acetamide], in [1], the cellular permeability entry is reported as “poor cellular permeability”.

As usually defined, the half-life is the time needed for the level to fall by half in the phase considered. With `N#Cc1cc2cc(CN3CCC(Nc4ncnc5sc(CC(F)(F)F)cc45)CC3)c(O)cc2n1Cc1cn[nH]c1` [Compound 27, 1-((1H-Pyrazol-4-yl)methyl)-6-hydroxy-5-((4-((6-(2,2,2-trifluoroethyl)thieno[2,3-d]pyrimidin-4-yl)amino)piperidin-1-yl)methyl)-1H-indole-2-carbonitrile], in data set [6], the “effect on growth of control cell line HM-2” value is “no effect”. Further, the half-life in data set [3] (iv, 15 mg/kg, iv, 15 mg/kg) was around 1.6 h. The half-life in data set [3] (po, 30 mg/kg, po, 30 mg/kg) is 1.6 h. In data set [3] (iv, 15 mg/kg), this compound yielded a Clobs of 14.0 mL/min/kg. Moreover, in data set [4], the “SI, selectivity index” value is listed as above 100. The “effect on growth of control cell line HL-60” value in data set [7] was “no effect”. The “phase II metabolism” value in [8] is on record as “undergoes glucuronidation”. Besides, in data set [9], the “reduction in the MV4;11 tumor volume” value is “about 80%” and the “reduction of the body weight” value was “less than 10%”. Besides, the “ligand efficiency index (LE)” value in data set [10] stood at 0.28. In addition, the “expression level of Itgam (differentiation marker)” value in data set [11] is listed as “marked increase”.

With `COc1cc2c(cc(C#N)n2Cc2cn[nH]c2)c(C)c1CN1CCC(Nc2ncnc3sc(CC(F)(F)F)cc23)CC1` [Compound 31, 1-((1H-Pyrazol-4-yl)methyl)-6-methoxy-4-methyl-5-((4-((6-(2,2,2-trifluoroethyl)thieno[2,3-d]pyrimidin-4-yl)amino)-piperidin-1-yl)methyl)-1H-indole-2-carbonitrile], the Clobs in data set [3] (iv, 15 mg/kg) turned out to be 15.0 mL/min/kg. Besides, the GI50 in data set [4] was below 200 nM.
